Bioassay records (PubChem)
This is a sample that favours compounds with a hit; in the whole collection about 3.5% have one here.
MrgX1 allo act: allosterically activates human MrgX1 receptor signaling | MrgX1-HEK293, Fluo-4 calcium flux, FDSS; active compounds read high | B-score at 10 µM | AID 588675 | hit rate 0.63% among 310,000;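 active = plate-corrected calcium response at least 3 library SD above typical, normal starting fluorescence, not activating the receptor alone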;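 note: compound read alongside a low EC10 to EC30 dose of BAM8-22 agonist; peak minus trough fluorescence over baseline measured at the second addition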
Target sequence (Q96LB2 whole entry, looked up): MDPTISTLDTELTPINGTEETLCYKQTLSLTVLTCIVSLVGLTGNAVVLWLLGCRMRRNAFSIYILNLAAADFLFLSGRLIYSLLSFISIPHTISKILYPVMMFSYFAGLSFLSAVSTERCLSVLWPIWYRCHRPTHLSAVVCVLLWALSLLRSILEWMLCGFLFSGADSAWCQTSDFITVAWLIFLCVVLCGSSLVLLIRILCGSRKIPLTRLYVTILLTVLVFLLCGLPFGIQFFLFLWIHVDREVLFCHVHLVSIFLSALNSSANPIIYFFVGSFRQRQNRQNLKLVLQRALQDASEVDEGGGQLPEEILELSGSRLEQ
MrgX1 antagonist: antagonists of human MrgX1 receptor; AID 588676; hit rate 1.3% among 310,000; MRGX1-HEK293 calcium flux, Fluo-4, BAM8-22 antagonism; active compounds read low; B-score at 10 µM; Q96LB2;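 active = calcium-response B-score plate-corrected more than 3 library SD below zero, starting fluorescence within 5 deviations, no agonist response on first addition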;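 note: peak minus trough fluorescence over baseline after final BAM8-22 challenge near maximal dose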
RGS4 inh: human RGS4 inhibition; B-score at 10 µM; P49798; hit rate 0.45% among 310,000; HEK293 M3R/RGS4 inducible, Fluo-4 calcium flux; active compounds read high; triggered by carbachol at its EC20;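 active = B-score, a plate-corrected calcium signal, over three deviations above library mean, with baseline fluorescence within five deviations of library mean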;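 note: RGS4 expression induced by doxycycline in cells with stable M3 receptor; B-score is computed from the integrated fluorescence ratio over baseline after carbachol; higher B-score means a larger calcium signal and so more RGS4 inhibition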
Target sequence (P49798 whole entry, looked up): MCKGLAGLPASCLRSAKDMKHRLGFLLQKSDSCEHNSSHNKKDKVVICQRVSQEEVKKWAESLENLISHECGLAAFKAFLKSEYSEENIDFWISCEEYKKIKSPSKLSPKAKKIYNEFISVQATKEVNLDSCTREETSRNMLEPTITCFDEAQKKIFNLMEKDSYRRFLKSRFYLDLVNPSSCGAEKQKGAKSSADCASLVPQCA
RGS4 pot: potentiators or activators of RGS4. AID 463111. B-score at 10 µM. hit rate 0.92% among 310,000. HEK293 M3R/inducible RGS4, carbachol calcium flux Fluo4; active compounds read low;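 active = B-score of the integrated calcium signal more than 4 SD below the library mean, with starting fluorescence not abnormally high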;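 note: negative B-score means reduced calcium response which marks RGS4 activation or potentiation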
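System – HEK293 FlpIn-TREx cells, stable M3R, doxycycline-inducible RGS4 · Reagent – ECmax carbachol challenge · Times – compound preincubation 20 min at room temperature before agonist · Technique – Fluo4 fluorescence kinetic imaging of calcium · Measure – B score of integrated Fluo4 ratio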
MrgX1 ag: human MrgX1 receptor agonism, primary screen. Q96LB2. MrgX1-HEK293 cells, Fluo-4 calcium fluorescence, agonist mode; active compounds read high. B-score at 10 µM. hit rate 0.44% among 310,000. AID 588627;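 active = calcium response B-score plate-corrected fluorescence ratio at least 3 library SD, with starting fluorescence B-score inside 5 SD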
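Test system: Stable human MrgX1 HEK293 cell line | Schedule: Overnight plating before 1 h dye loading | Read-out basis: Baseline-normalised fluorescence change ratio, B-scored | Detection: Kinetic calcium dye fluorescence, Fluo-4 NW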
RGS4 activ val: confirmation of RGS4 activators; shares compounds with RGS4 pot; hit rate 89% among 1,100; AID 602282; inhibition, % at 10 µM; HEK293 M3R/RGS4 inducible, carbachol calcium flux Fluo4;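 active = inhibition above 3 SD of the buffer control wells, cut at about 41% in these data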;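 note: signal is the integrated peak-minus-minimum Fluo4 fluorescence over baseline ratio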
M3R Ca counter: activity in cells without induced RGS4 expression. shares compounds with RGS4 pot. HEK293 M3R non-induced RGS4, Fluo4 calcium flux; after carbachol challenge at its EC90. inhibition, % at 10 µM. hit rate 82% among 1,100;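 active = inhibition exceeding 3 SD of buffer-only control wells, cut at about 26% in these data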;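 note: percent drop in integrated peak-minus-baseline over baseline Fluo4 ratio after carbachol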
RGS4 inh valid: validation of RGS4 inhibitors | hit rate 65% among 1,700 | shares compounds with RGS4 inh | calcium response, % at 10 µM | HEK293 M3R/RGS4, carbachol calcium Fluo-4 fluorescence; carbachol added at its EC20; 0 = buffer wells, 100 = carbachol control | AID 492999;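 active = duplicate-averaged calcium response above the buffer-only control mean plus 5 SD of those controls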;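 note: integrated fluorescence ratio F max minus min over baseline F0; higher response in RGS4-induced cells means RGS4 inhibition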
M3R Ca ctr: non-induced cell nonspecific activity of RGS4 inhibitors | activity (percent), % at 10 µM | shares compounds with RGS4 inh | hit rate 20% among 1,900 | HEK293 M3R non-induced, carbachol calcium Fluo-4; submaximal (EC20) carbachol stimulus; buffer wells 0%, carbachol control wells 100%; call rule not given here;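 note: RGS4 induction absent so cells express M3R without RGS4; higher means more calcium signal and flags a non-specific hit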
M3R basal Ca ctr: second RGS4 inhibitor counter-screen in uninduced cells lacking carbachol | shares compounds with RGS4 inh | HEK293 M3R/RGS4 non-induced, Fluo-4 calcium, no carbachol; normalised: buffer wells 0%, carbachol wells 100% | calcium response (agonist-mode artifact), % at 10 µM | hit rate 22% among 1,900 | AID 493001;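 active = duplicate-averaged calcium rise in uninduced cells above buffer wells' mean plus 5 SD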
MrgX1 ag confirm: human MrgX1 agonism, re-confirmation screen; shares compounds with MrgX1 ag; MrgX1-HEK293, Fluo-4 calcium fluorescence, FDSS; activation, % at 10 µM; hit rate 78% among 600; AID 602412;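 active = calcium signal rise, corrected for plate position, at least 3 library SD high, with starting brightness within 5 such deviations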
MrgX1 PAM conf: human MrgX1 positive allosteric modulation, re-confirmation. MrgX1-HEK293, Fluo-4 calcium fluorescence, FDSS. hit rate 13% among 1,200. AID 602413. activation (ratio percentage), % at 10 µM. shares compounds with MrgX1 allo act;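 active = ratio at least 3 SD above the weak peptide control, stable starting fluorescence, no direct agonism earlier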;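 note: compound followed by low BAM8-22 agonist challenge near EC20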
MrgX1 antag conf: confirmation of human MrgX1 receptor antagonists | shares compounds with MrgX1 antagonist | MrgX1-HEK293, BAM8-22 calcium flux, Fluo-4; active compounds read low | remaining BAM8-22 calcium response % of control (active compounds read low), % at 10 µM | hit rate 19% among 2,300;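 active = remaining agonist calcium response no higher than 100% minus 3 SD of agonist-only control wells, with starting fluorescence near control levels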;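 note: agonist BAM8-22 given at a near maximal EC90 to ECmax level; peak minus minimum fluorescence divided by baseline after agonist addition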
HEK293 Ca flux: MrgX1 antagonist counter-screen hit in parental HEK293 cells | shares compounds with MrgX1 antagonist | Fluo-4 calcium fluorescence, FDSS | fluorescence ratio F(max-min)/F0 at 10 µM | hit rate 2% among 4,000 | AID 624111;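 active = duplicate-averaged calcium fluorescence ratio at least three times the standard deviation of buffer wells, a nonspecific response in parental cells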
HEK293 Ca counter: activity in parental HEK293 cells without MrgX1; hit rate 0.4% among 4,000; AID 624114; fluorescence ratio F(max-min)/F0 at 10 µM; shares compounds with MrgX1 antagonist; parental HEK293 calcium flux, Fluo-4 fluorescence ratio; active compounds read high;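 active = calcium fluorescence ratio, averaged over duplicates, at least 3 SD of the buffer-well ratio, meaning a nonspecific response in receptor-free cells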;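 note: untransfected parental HEK293 lacking MrgX1 used as counterscreen for MrgX1 allosteric activators; fluorescence change taken during the second addition on a kinetic imager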
HEK293 Ca cntr2: counter-screen for MrgX1 activators: effect in parental HEK293 cells; shares compounds with MrgX1 antagonist; Fluo-4 calcium fluorescence (FDSS); active compounds read high; fluorescence ratio F(max-min)/F0 at 10 µM; hit rate 8.7% among 4,000; AID 624115;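 active = calcium fluorescence ratio at least three times the spread of buffer wells, meaning a non-specific response in parental cells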
Each line names hits and unclear results; the compound was inactive in the other large screens (follow-up assays come after a bar, where shown).

CC(=O)Nc1ccc(S(=O)(=O)Nc2cc([N+](=O)[O-])ccc2C)cc1	none
COCCn1c(SCc2cc(=O)n3cc(C)ccc3n2)nc2ccccc2c1=O	none
O=C(c1ccc(Cl)cc1)N1CCCOC1	MrgX1 ag 50 | MrgX1 ag confirm inactive | HEK293 Ca flux inactive | HEK293 Ca counter inactive | HEK293 Ca cntr2 inactive
CCOC(=O)N1CCN(CC(=O)N2c3ccccc3Sc3ccccc32)CC1	none
O=C1C(=O)N(C/C=C/c2ccccc2)c2ccccc21	none
COC(=O)C1SCC2C(=O)N(Cc3ccccc3)CC(=O)N21 (centres undefined)	none
Cc1c(Cl)ccc2c1NC(=O)[C@]21N[C@@H](Cc2ccccc2)[C@H]2C(=O)N(c3ccc(F)cc3)C(=O)[C@H]21	RGS4 inh 4.9, MrgX1 ag 27 | RGS4 inh valid 27% | M3R Ca ctr inactive | M3R basal Ca ctr 20% | MrgX1 ag confirm inactive | HEK293 Ca flux inactive | HEK293 Ca counter inactive | HEK293 Ca cntr2 inactive
Cn1cccc1/C=N/n1c(-c2ccc(Cl)cc2)n[nH]c1=S	none
COc1cc(OC)cc(C(=O)NC(=S)NNC(=O)[C@H]2C[C@@H]2c2ccccc2)c1	RGS4 pot -11, MrgX1 ag 109 | RGS4 activ val 84 | M3R Ca counter 77 | MrgX1 ag confirm 580% | HEK293 Ca flux inactive | HEK293 Ca counter inactive | HEK293 Ca cntr2 110
Cc1ccc(/C(O)=C2/C(=O)C(=O)N(CCCn3ccnc3)C2c2ccccn2)cc1 (centres undefined)	none (no result: MrgX1 allo act, MrgX1 antagonist, MrgX1 ag)
CCN(CC)CC#CC(OC)(c1ccccc1)c1ccccc1	MrgX1 allo act 8, RGS4 pot -9.7 | RGS4 activ val 92 | M3R Ca counter 88 | MrgX1 PAM conf inactive | HEK293 Ca flux inactive | HEK293 Ca counter inactive | HEK293 Ca cntr2 inactive
CCOC(=O)C1=C(C)N(c2ccc(C)cc2)C(=O)/C1=C\c1ccc(O)c(OC)c1	none
COc1ccccc1-c1c(C#N)c(N)nc2c1CCc1ccccc1-2	MrgX1 allo act 12, RGS4 pot -7.6 | RGS4 activ val 89 | M3R Ca counter 52 | MrgX1 PAM conf inactive | HEK293 Ca flux inactive | HEK293 Ca counter inactive | HEK293 Ca cntr2 inactive
CN(C(=O)COC(=O)CNC(=O)c1ccc(Cl)cc1Cl)c1ccccc1	none
N#CC1=C(N)Oc2cc3ccccc3cc2C1c1cccnc1 (centres undefined)	none
COC(=O)C1=C(CSc2nc3c(cc2C#N)CN(C)CC3)OC(N)=C(C#N)C1c1ccccc1F (centres undefined)	MrgX1 ag 42 | MrgX1 ag confirm 265% | HEK293 Ca flux inactive | HEK293 Ca counter inactive | HEK293 Ca cntr2 57
COCCC(=O)N1CCCC(CNS(=O)(=O)c2ccc(OC)cc2)C1 (centres undefined)	none
COC(=O)c1sc(-c2ccc(C(C)(C)C)cc2)cc1NC(=O)CSCC(=O)O	MrgX1 antagonist -5.31, RGS4 pot -7.71 | RGS4 activ val 75.0 | M3R Ca counter 83.8 | MrgX1 antag conf inactive | HEK293 Ca flux inactive | HEK293 Ca counter inactive | HEK293 Ca cntr2 inactive
CCOc1cccc(-c2c(C(=O)N/N=C(\C)c3ccncc3)nnn2-c2nonc2N)c1	none
O=[N+]([O-])c1c(NCCCO)cc(N2CCCCCC2)c2nonc12	none
CCOC(=O)c1cccc(Nc2nc(-c3cccnc3)nc3ccccc23)c1	MrgX1 antagonist -4.6, RGS4 pot -8.1 | RGS4 activ val 57 | M3R Ca counter inactive | MrgX1 antag conf inactive | HEK293 Ca flux inactive | HEK293 Ca counter inactive | HEK293 Ca cntr2 inactive
COC(=O)c1ccc(C)c(-n2c(=O)n(Cc3ccccc3)c(=O)c3[nH]cnc32)c1	none
COc1cc(NS(=O)(=O)c2ccc(Nc3nc(-c4ccccn4)cs3)cc2)nc(OC)n1	none | M3R Ca ctr inactive | M3R basal Ca ctr inactive
Cc1nc(Sc2ccccc2)c(C#N)cc1-c1ccccc1	MrgX1 allo act 6.8, RGS4 pot -10 | RGS4 activ val 94 | M3R Ca counter 63 | MrgX1 PAM conf inactive | HEK293 Ca flux inactive | HEK293 Ca counter inactive | HEK293 Ca cntr2 inactive
OC(CCN1CCOCC1)(c1ccc(Cl)cc1)C1CCCCC1 (centres undefined)	MrgX1 allo act 6.8, RGS4 pot -9.8 | RGS4 activ val 93 | M3R Ca counter 94 | MrgX1 PAM conf inactive | HEK293 Ca flux inactive | HEK293 Ca counter inactive | HEK293 Ca cntr2 inactive
O=C(CCN1CCc2ccccc2CC1)c1ccc2c(c1)OCCO2	RGS4 inh 13, MrgX1 ag 38 | RGS4 inh valid 20% | M3R Ca ctr inactive | M3R basal Ca ctr 26% | MrgX1 ag confirm 136% | HEK293 Ca flux inactive | HEK293 Ca counter inactive | HEK293 Ca cntr2 inactive
O=C(NC1CCN(C(=O)N2CCOCC2)CC1)c1ccccc1	none
COc1cccc(N2CCN(c3ncnc4c3[nH]c3ccccc34)CC2C)c1 (centres undefined)	MrgX1 antagonist -14.6, RGS4 pot -9.04 | RGS4 activ val 94.0 | M3R Ca counter 82.8 | MrgX1 antag conf 4.6% | HEK293 Ca flux inactive | HEK293 Ca counter inactive | HEK293 Ca cntr2 inactive
